Reference: ChEMBL document CHEMBL4622988, “Elucidation of Mechanism for Ligand Efficacy at Leukotriene B4 Receptor 2 (BLT2)” (ACS Med Chem Lett, 2020)
Activity calls are given as the source filed them. The calls are words filed in the database; no cut-off is given here.

Columns and labels:
[1] = target: T1, Leukotriene B4 receptor 2 (Homo sapiens) (UniProt Q9NPC1); assay: Agonist activity at HA-epitope tagged human BLT2 expressed in CHOK1 cells assessed as induction of chemotactic motility at 300 nM incubated for 2 hrs by hematoxylin and eosin staining based optical microscopic method; format: cell-based; conditions: CHO-K1
T1 sequence (whole entry): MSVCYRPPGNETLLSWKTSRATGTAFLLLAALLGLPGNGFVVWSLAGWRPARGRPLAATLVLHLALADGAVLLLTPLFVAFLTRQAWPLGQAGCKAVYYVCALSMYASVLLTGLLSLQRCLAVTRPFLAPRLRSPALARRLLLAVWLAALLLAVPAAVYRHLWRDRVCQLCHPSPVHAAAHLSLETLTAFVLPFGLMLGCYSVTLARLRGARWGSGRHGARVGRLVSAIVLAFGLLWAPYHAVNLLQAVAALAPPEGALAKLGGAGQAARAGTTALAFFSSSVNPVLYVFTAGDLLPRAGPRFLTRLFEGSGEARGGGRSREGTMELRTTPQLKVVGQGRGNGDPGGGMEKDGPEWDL
Method in brief: (§1)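 CHO cells were transfected with wild-type BLT2, the Y271A mutant or the Y271A/N275A double mutant, then exposed to agonist to induce chemotactic motility. Migrating cells were fixed and stained with hematoxylin/eosin for counting.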

CHO-K1 [2] = assay: Agonist activity at HA-epitope tagged human BLT2 Y271A mutant expressed in CHOK1 cells assessed as induction of chemotactic motility at 300 nM incubated for 2 hrs by hematoxylin and eosin staining based optical microscopic method; format: cell-based; method in brief: as §1
CHO-K1 [3] = assay: Agonist activity at HA-epitope tagged human BLT2 Y271A/N275A double mutant expressed in CHOK1 cells assessed as induction of chemotactic motility at 300 nM incubated for 2 hrs by hematoxylin and eosin staining based optical microscopic method; format: cell-based; method in brief: as §1
[4] = target: T2, Leukotriene B4 receptor 2 (Homo sapiens, UniProt Q9NPC1); assay: Displacement of [3H]LTB4 from HA-epitope tagged human BLT2 expressed in CHOK1 cells incubated for 60 mins by liquid scintillation counting method; format: cell-based, CHO-K1
T2 sequence (Q9NPC1 whole entry): T1 sequence (whole entry)
Method in brief: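 Competition binding: test ligand competed with 3H-LTB4 for binding to membranes prepared from cells expressing BLT2.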

CHO-K1 [5] = assay: Agonist activity at HA-epitope tagged human BLT2 Y271A mutant expressed in CHOK1 cells assessed as induction of chemotactic motility at 100 nM incubated for 2 hrs by hematoxylin and eosin staining based optical microscopic method; format: cell-based; method in brief: as §1
CHO-K1 [6] = assay: Agonist activity at HA-epitope tagged human BLT2 Y271A/N275A double mutant expressed in CHOK1 cells assessed as induction of chemotactic motility at 100 nM incubated for 2 hrs by hematoxylin and eosin staining based optical microscopic method; format: cell-based; method in brief: as §1
[7] = target: T1, Leukotriene B4 receptor 2 (Homo sapiens); assay: Agonist activity at HA-epitope tagged human BLT2 expressed in CHOK1 cells assessed as induction of chemotactic motility at 100 nM incubated for 2 hrs by hematoxylin and eosin staining based optical microscopic method; format: cell-based; conditions: CHO-K1; method in brief: as §1

Row | SMILES | Activity [1] | Activity (CHO-K1 [2]) | Activity (CHO-K1 [3]) | Kd ([4]; read-out: Kd) | Activity (CHO-K1 [5]) | Activity (CHO-K1 [6]) | Activity [7] | Kd ([4]; cho-k1)
1 | CCCCC/C=C\C[C@H](O)/C=C/C=C\C/C=C\CCCC(=O)O | Active | Active | inactive | – | – | – | – | –
2 | CCCCC(=O)N(Cc1ccc(-c2ccccc2C(=O)O)cc1)c1ccccc1 | – | – | – | 14.7 nM | inactive | inactive | Active | –
3 | CCCCC(=O)N(Cc1ccc(-c2ccccc2C)cc1)c1ccccc1 | – | – | – | – | – | – | – | Not Active
4 | CCCCC/C=C\C[C@@H](O)/C=C/C=C/C=C\[C@@H](O)CCCC(=O)O | Active | Active | inactive | – | – | – | – | –
5 | CCCCC[C@H](O)/C=C/C=C/C/C=C\CCCC(=O)O | – | – | – | – | inactive | inactive | Active | –
